Calls of active or inactive are those of the source. No cut-off for these calls is given here.
Tests used:
[1] = test system: Human immunodeficiency virus 1; assay: Antiviral activity against HIV1 isolate 05-121802 assessed as inhibition of viral replication after 7 days by scintillation counting; type: functional, organism-based; settings: Human immunodeficiency virus 1, isolate 05-121802, 168 h
[2] = test system: Human immunodeficiency virus 1; assay: Antiviral activity against HIV1 isolate 05-121773 assessed as inhibition of viral replication after 7 days by scintillation counting; type: functional, organism-based; settings: Human immunodeficiency virus 1, isolate 05-121773, 168 h
[3] = test system: Human immunodeficiency virus 1; assay: Antiviral activity against HIV1 isolate 05-121785 assessed as inhibition of viral replication after 7 days by scintillation counting; type: functional, organism-based; settings: Human immunodeficiency virus 1, isolate 05-121785, 168 h
[4] = organism: Cavia porcellus; assay: Inhibition of guinea pig ileum ACE at 30 uM; type: tissue-based
In short: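 Isolated guinea pig ileum preparation; ACE inhibition measured as maximal inhibition at 30 μM.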

[5] = target: Cytochrome P450 2C19 (Homo sapiens, UniProt P33261); assay: Inhibition of CYP2C19 up to 30 uM; type: ADME
Cytochrome P450 2C19, sequence (P33261 whole entry): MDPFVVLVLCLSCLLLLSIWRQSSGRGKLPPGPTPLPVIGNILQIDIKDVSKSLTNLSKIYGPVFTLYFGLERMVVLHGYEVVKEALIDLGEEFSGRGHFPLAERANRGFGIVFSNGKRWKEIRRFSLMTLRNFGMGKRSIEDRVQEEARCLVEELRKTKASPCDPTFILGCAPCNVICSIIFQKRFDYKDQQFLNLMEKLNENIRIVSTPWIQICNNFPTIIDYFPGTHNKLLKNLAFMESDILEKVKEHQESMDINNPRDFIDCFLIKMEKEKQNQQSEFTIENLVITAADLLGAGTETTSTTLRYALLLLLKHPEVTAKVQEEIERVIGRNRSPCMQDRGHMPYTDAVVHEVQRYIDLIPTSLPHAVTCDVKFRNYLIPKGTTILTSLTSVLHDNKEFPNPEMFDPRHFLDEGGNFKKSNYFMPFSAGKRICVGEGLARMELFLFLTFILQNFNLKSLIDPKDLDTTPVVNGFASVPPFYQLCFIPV

[6] = test system: Human immunodeficiency virus 1; assay: Antiviral activity against HIV1 isolate 05-121790 assessed as inhibition of viral replication after 7 days by scintillation counting; type: functional, organism-based; settings: Human immunodeficiency virus 1, isolate 05-121790, 168 h
[7] = Half life in monkey at 3 mg/kg, po administered as single dose by liquid chromatography-mass spectroscopy; type: ADME, organism-based, Macaca mulatta; set-up: dose 3 mg/kg, route oral; settings: rhesus monkey, in vivo
In short: (§1)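 Single oral dose of 3 mg/kg. Plasma was sampled at serial times over 24 h and measured by LC-MS/MS. Half-life was derived by pharmacokinetic analysis.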

[8] = test system: Human immunodeficiency virus 1; assay: Antiviral activity against HIV1 isolate 05-121774 assessed as inhibition of viral replication after 7 days by scintillation counting; type: functional, organism-based; settings: Human immunodeficiency virus 1, isolate 05-121774, 168 h
[9] = target: C-X-C chemokine receptor type 4 (Homo sapiens) (UniProt P61073); assay: Noncompetitive inhibition of CXCR4-mediated chemotaxis in SDF1-stimulated human U937 cells treated 15 mins before SDF1 challenge measured after 2 hrs by luminescence assay; type: cell-based; settings: U-937
C-X-C chemokine receptor type 4 (Homo sapiens), sequence (P61073 whole entry): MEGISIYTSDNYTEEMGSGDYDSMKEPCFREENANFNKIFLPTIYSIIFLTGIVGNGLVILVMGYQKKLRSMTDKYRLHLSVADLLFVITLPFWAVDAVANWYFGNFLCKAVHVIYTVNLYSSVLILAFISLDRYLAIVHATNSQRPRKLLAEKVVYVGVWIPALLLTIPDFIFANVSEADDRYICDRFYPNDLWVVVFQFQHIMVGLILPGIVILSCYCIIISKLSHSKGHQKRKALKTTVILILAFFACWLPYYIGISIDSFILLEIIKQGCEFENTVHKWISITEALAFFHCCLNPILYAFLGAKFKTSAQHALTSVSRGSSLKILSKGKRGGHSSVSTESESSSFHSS
In short: (§2)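 U937 cells (endogenous CXCR4) in RPMI with 2% FCS and 10 mM HEPES, 5 × 10^6 cells/ml, preincubated 15 min with compound, then placed above a 5.0 μm filter. The lower chamber held the same compound concentration plus SDF-1. Migration ran 2 h. Migrated cells were quantified by ATP luminescence. Viability was checked under identical conditions. For mode of action, SDF-1 concentration-response curves were run at increasing compound concentrations.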

[10] = test system: Human immunodeficiency virus 1; assay: Antiviral activity against HIV1 isolate 05-121775 assessed as inhibition of viral replication after 7 days by scintillation counting; type: functional, organism-based; settings: Human immunodeficiency virus 1, isolate 05-121775, 168 h
[11] = target: Cytochrome P450 3A4 (Homo sapiens, UniProt P08684); assay: Inhibition of CYP3A4 up to 30 uM; type: ADME
Cytochrome P450 3A4, sequence (P08684 whole entry): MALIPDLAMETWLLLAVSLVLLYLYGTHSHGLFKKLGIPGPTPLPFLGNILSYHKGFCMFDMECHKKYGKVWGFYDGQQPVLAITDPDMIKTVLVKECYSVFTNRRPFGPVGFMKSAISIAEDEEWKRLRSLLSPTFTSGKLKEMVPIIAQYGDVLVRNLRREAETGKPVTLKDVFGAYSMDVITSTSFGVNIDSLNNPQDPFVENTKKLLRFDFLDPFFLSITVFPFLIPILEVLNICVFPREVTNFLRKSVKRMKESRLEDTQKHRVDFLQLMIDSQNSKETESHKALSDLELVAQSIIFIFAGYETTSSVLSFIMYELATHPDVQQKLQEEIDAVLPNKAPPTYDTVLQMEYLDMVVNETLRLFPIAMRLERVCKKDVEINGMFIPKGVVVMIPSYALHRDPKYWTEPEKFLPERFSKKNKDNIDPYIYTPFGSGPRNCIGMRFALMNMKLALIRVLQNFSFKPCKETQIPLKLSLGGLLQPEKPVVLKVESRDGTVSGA

[12] = test system: Human immunodeficiency virus 1; assay: Antiviral activity against HIV1 isolate 05-121778 assessed as inhibition of viral replication after 7 days by scintillation counting; type: functional, organism-based; settings: Human immunodeficiency virus 1, isolate 05-121778, 168 h
[13] = Half life in dog at 3 mg/kg, po administered as single dose by liquid chromatography-mass spectroscopy; type: ADME, organism-based, Canis lupus familiaris; set-up: dose 3 mg/kg, route oral; settings: in vivo; in short: as §1
[14] = test system: Human immunodeficiency virus 1; assay: Antiviral activity against HIV1 isolate 05-121796 assessed as inhibition of viral replication after 7 days by scintillation counting; type: functional, organism-based; settings: Human immunodeficiency virus 1, isolate 05-121796, 168 h
[15] = Half life in rat at 3 mg/kg, po administered as single dose by liquid chromatography-mass spectroscopy; type: ADME, organism-based; set-up: dose 3 mg/kg, route oral; settings: in vivo
[16] = test system: Human immunodeficiency virus 1; assay: Antiviral activity against HIV1 Bal infected in human HOS cells after 72 hrs by luminescence assay; type: functional, organism-based; settings: Human immunodeficiency virus 1, Bal
In short: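 R5-tropic virus infection of HOS cells (hCXCR4/hCCR5/hCD4, LTR-luciferase reporter). Cells were plated in DMEM with 2% FCS overnight, pre-incubated with compound for 1 h, then given virus pre-mixed with compound. Incubation was 72 h at 37°C. Read-out was luciferase luminescence. IC50 from a four-parameter logistic fit.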

[17] = target: Cytochrome P450 2C9 (Homo sapiens, UniProt P11712); assay: Inhibition of CYP2C9 up to 30 uM; type: ADME
Cytochrome P450 2C9, sequence (P11712 whole entry): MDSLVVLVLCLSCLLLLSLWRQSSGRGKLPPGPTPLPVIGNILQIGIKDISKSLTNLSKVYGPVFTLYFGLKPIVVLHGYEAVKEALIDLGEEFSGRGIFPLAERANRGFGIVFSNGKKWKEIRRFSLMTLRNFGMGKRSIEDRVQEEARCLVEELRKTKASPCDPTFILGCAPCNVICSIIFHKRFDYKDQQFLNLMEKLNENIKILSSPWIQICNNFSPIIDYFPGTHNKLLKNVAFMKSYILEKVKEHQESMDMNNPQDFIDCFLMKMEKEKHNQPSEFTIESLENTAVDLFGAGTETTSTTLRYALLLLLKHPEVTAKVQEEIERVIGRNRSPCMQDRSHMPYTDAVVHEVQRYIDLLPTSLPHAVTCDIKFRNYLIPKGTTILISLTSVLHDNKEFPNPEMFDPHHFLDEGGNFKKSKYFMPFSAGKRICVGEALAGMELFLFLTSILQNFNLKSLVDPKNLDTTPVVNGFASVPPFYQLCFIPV

[18] = test system: Human immunodeficiency virus 1; assay: Antiviral activity against HIV1 isolate 05-121801 assessed as inhibition of viral replication after 7 days by scintillation counting; type: functional, organism-based; settings: Human immunodeficiency virus 1, isolate 05-121801, 168 h
[19] = test system: Human immunodeficiency virus 1; assay: Antiviral activity against HIV1 3B infected in human PBMC assessed as inhibition of viral replication after 7 days by scintillation counting; type: functional, organism-based; settings: Human immunodeficiency virus 1, 3B, 168 h
In short: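 PHA/IL-2-stimulated donor PBMCs at 4 × 10^6 cells/ml in RPMI with 20% FCS and 10% IL-2. Cells were pre-incubated with compound for 1 h, then infected with HIV-1 IIIB pre-mixed with compound for 7 days at 37°C. Supernatant reverse transcriptase was measured with poly(rA)·oligo(dT) and [3H]dTTP for 2 h, captured on DE-81 filters, and counted.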

[20] = test system: Human immunodeficiency virus 1; assay: Antiviral activity against HIV1 isolate 05-121776 assessed as inhibition of viral replication after 7 days by scintillation counting; type: functional, organism-based; settings: Human immunodeficiency virus 1, isolate 05-121776, 168 h
[21] = target: C-X-C chemokine receptor type 4 (Homo sapiens) (UniProt P61073); assay: Inhibition of CXCR4-mediated chemotaxis in SDF1-stimulated human U937 cells treated 15 mins before SDF1 challenge measured after 2 hrs by luminescence assay relative to control; type: cell-based; settings: U-937; in short: as §2
[22] = test system: Human immunodeficiency virus 1; assay: Antiviral activity against HIV1 isolate 05-121799 assessed as inhibition of viral replication after 7 days by scintillation counting; type: functional, organism-based; settings: Human immunodeficiency virus 1, isolate 05-121799, 168 h
[23] = test system: Human immunodeficiency virus 1; assay: Antiviral activity against HIV1 3B infected in human HOS cells after 72 hrs by luminescence assay in presence of alpha-acid glycoprotein and human serum albumin; type: functional, organism-based; settings: Human immunodeficiency virus 1, 3B
In short: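 HOS LTR-luciferase viral assay (1 h compound pre-incubation, virus plus compound, 72 h, 37°C, luminescence) run with human serum albumin (45 mg/ml) with or without α-acid glycoprotein (1 mg/ml). Protein-free IC50 served as baseline for fold shift.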

[24] = test system: Human immunodeficiency virus 1; assay: Antiviral activity against HIV1 3B infected in human HOS cells after 72 hrs by luminescence assay; type: functional, organism-based; settings: Human immunodeficiency virus 1, 3B
In short: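 HOS cells express hCXCR4, hCCR5 and hCD4 plus an HIV-1 LTR-luciferase reporter. 6,000 cells/well were plated in DMEM with 2% FCS and grown overnight, then pre-incubated with compound for 1 h. Virus pre-mixed with compound was added, and cells were incubated 72 h at 37°C. Read-out was luciferase luminescence. IC50 from a four-parameter logistic fit.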

[25] = target: C-X-C chemokine receptor type 4 (Homo sapiens) (UniProt P61073); assay: Inhibition of CXCR4-mediated chemotaxis in SDF1-stimulated human U937 cells treated 15 mins before SDF1 challenge measured after 2 hrs by luminescence assay; type: cell-based; settings: U-937; in short: as §2
[26] = Half life in mouse at 3 mg/kg, po administered as single dose by liquid chromatography-mass spectroscopy; type: ADME, organism-based; set-up: dose 3 mg/kg, route oral; settings: in vivo
[27] = target: C-X-C chemokine receptor type 4 (Homo sapiens) (UniProt P61073); assay: Noncompetitive antagonist activity at human CXCR4 expressed in HEK293 cells assessed as inhibition of SDF1-induced increase in intracellular calcium level treated 15 mins before agonist challenge measured after 1 hr by FLIPR assay; type: functional, cell-based
[28] = test system: Human immunodeficiency virus 1; assay: Antiviral activity against HIV1 isolate 05-121789 assessed as inhibition of viral replication after 7 days by scintillation counting; type: functional, organism-based; settings: Human immunodeficiency virus 1, isolate 05-121789, 168 h

`CN1CCN(c2cccc3nc(CN(C)[C@H]4CCCc5cccnc54)c(CO)n23)CC1` gave an IC50 [1] of 1 nM, an IC50 [2] of 1 nM and an IC50 [3] of 1 nM. The inhibition [4] was 26%, the “inhibition (INH)” value [5] was “Not Active” and the IC50 [6] was 1 nM. The half-life [7] was greater than 12 h, the IC50 [8] was 1 nM and the inhibition [9] was “Active”. The IC50 [10] was 1 nM, the “inhibition (INH)” value [11] was “Not Active” and the IC50 [12] was 1 nM. For the same molecule, the half-life [13] was greater than 12 h, the IC50 [14] was 1 nM and the half-life [15] was 8.6 h. The IC50 [16] was greater than 2500 nM, the “inhibition (INH)” value [17] was “Not Active” and the IC50 [18] was 1 nM. For the same molecule, the IC50 [19] was 4.6 nM, the IC50 [20] was 1 nM and the inhibition [21] was 109%. It also gave an IC50 [22] of 1 nM, an IC50 [23] of 3.14 nM and an IC50 [24] of 1.5 nM. For the same molecule, the inhibition [25] was “Dose-dependent effect”, the half-life [26] was 4.1 h and the Activity [27] was “Active”. The IC50 [28] was 1 nM.
